WT yeast gro inh – growth inhibition of WT yeast, mitochondrial fusion screen | AID 1362 | actives 2.1% (n = 190,000) | inhibition, % at 10 µM | mitochondrial fusion phenotypic screen, WT strain; in the data active = inhibition above about 58%; tested in S. cerevisiae
MEKK2 WT-MEK5 – raises or lowers MEK5 binding to wildtype human MEKK2 PB1 domain; actives 1.1% (n = 290,000); binding response (% of control), % at 10 µM; bead flow cytometry, Alexa488-MEK5 binding to MEKK2 WT; actives lie on both sides; AID 1531; in the data active = binding response below about 67% or above about 130%
MEKK2 mut-MEK5 – signal of MEK5 binding to mutant human MEKK2 PB1 domain; bead flow cytometry, Alexa488-MEK5 binding to MEKK2 mutant; percent response, % at 10 µM; actives 0.35% (n = 290,000); AID 1530; in the data active = percent response above about 24%, passing the limit was not always enough
ABCB1 block – human ABCB1 inhibition, ABCG2 as counter-screen; P08183; CCRF-Adr cells, JC-1 efflux, flow cytometry; inhibition, % at 6.6 µM; actives 0.067% (n = 190,000); AID 1326; in the data active = inhibition above about 40%;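 also: 0% = vehicle and 100% = reference inhibitor; higher value means more JC-1 retained so stronger ABCB1 efflux block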
ABCG2 inh – blocks JC-1 efflux by human ABCG2 transporter; Q9UNQ0; inhibition, % at 6.6 µM; IgMXP3 cells, flow cytometry; AID 1325; actives 0.1% (n = 190,000);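 active = inhibition above 80%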;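 also: 0% = DMSO and 100% = nicardipine control wells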
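Incubation: cells with compound and JC-1, 10 min at 25 °C, rotating, no wash / Test system: IgMXP3 (ABCG2) plus far-red-tagged CCRF-Adr (ABCB1) cells / Compound dosing: one concentration, 6.6 µM final / Also added: JC-1 fluorescent substrate / Evaluation: efflux inhibition in percent versus controls / Detection: flow cytometry, 530 nm JC-1 signal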
MEKK3 PB1 HTS – MEKK3-MEK5 PB1 interaction, increase or decrease; AID 1529; Q99759; binding response (% of control), % at 10 µM; bead-based flow cytometry, Alexa488-MEK5 binding to MEKK3; actives lie on both sides; 0 = blocked by unlabeled MEK5, 100 = vehicle; actives 1.4% (n = 290,000);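 active = binding response more than 3 SD above or below the average of its plate-row segment, actives on both sides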;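 also: Alexa488 bead fluorescence after subtracting the streptavidin-only scavenger bead signal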
Target sequence (Q99759 whole entry, looked up): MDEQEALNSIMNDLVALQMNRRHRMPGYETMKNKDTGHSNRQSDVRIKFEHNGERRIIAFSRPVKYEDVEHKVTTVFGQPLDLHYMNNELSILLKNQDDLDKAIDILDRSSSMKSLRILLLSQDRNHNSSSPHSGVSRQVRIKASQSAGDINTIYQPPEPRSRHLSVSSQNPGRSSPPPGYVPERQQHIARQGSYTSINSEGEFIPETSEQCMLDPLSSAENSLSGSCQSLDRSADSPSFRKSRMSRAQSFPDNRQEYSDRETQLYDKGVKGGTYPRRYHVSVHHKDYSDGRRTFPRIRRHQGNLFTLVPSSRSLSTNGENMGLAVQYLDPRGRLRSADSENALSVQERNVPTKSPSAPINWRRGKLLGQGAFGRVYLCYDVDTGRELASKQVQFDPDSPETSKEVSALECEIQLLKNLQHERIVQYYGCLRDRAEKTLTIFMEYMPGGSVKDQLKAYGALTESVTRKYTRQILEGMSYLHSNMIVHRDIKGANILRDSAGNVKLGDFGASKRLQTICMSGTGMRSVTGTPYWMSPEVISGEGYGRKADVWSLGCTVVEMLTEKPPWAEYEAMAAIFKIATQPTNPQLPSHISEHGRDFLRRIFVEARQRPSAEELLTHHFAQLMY
MEKK2wt confirm – raises or lowers MEK5 binding to wildtype human MEKK2, retest. shares compounds with MEKK3 PB1 HTS. bead flow cytometry, Alexa488-MEK5 binding to MEKK2 WT; actives lie on both sides. binding response (% of control), % at 10 µM. actives 2.4% (n = 5,900). AID 1892; in the data active = binding response below about 16% or above about 210%; inactive = in between
MEKK2mut confirm – signal of MEK5 binding to mutant human MEKK2, retest; shares compounds with MEKK3 PB1 HTS; bead flow cytometry, Alexa488-MEK5 binding to MEKK2 mutant; percent response, % at 10 µM; actives 2% (n = 5,900); AID 1893; in the data active = percent response mostly above about 71%, no sharp cut-off; inactive = mostly below about 38%;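 also: higher means compound restores mutant binding toward wildtype level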
MEKK3-MEK5 inh – MEKK3-MEK5 PB1 inhibition, single concentration confirmation; shares compounds with MEKK3 PB1 HTS; binding response (% of control), % at 10 µM; actives 1.8% (n = 5,900); bead flow cytometry, Alexa488-MEK5 binding to MEKK3; stronger effect = lower value;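 active = binding response below 72% of control, or above a set upper limit, though filed actives all read lower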;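 also: 100% = DMSO only wells and 0% = binding blocked by excess unlabeled MEK5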
An asterisk follows results filed as active; / = not tested or not shown; [ ] = another dose, or the depositor's remark. Most compounds without a hit are left out; they make up all but 3.5% or so of the library.

SMILES	WT yeast gro inh	MEKK2 WT-MEK5	MEKK2 mut-MEK5	ABCB1 block	ABCG2 inh	MEKK3 PB1 HTS	MEKK2wt confirm	MEKK2mut confirm	MEKK3-MEK5 inh
COc1ccc(CCNC(=O)CC2Nc3cc(C)c(C)cc3NC2=O)cc1OC (stereo not drawn)	-11	1.0*[inhibitor]	-20	0	17	0.0*[inhibitor]	102	4	105
CCOC(=O)c1sc(=S)n(-c2ccccc2Cl)c1C	/	96	0	/	/	100	/	/	/
CCN1CCN(CCNC(=O)c2ccc(/C=C3/Sc4ccccc4N(Cc4ccccc4C)C3=O)cc2)CC1	77*	203*	54*	1	-5	104	193	67	110
COc1cccc(-c2nc(C(=O)NCCCN3CCOCC3)cc3c2[nH]c2ccccc23)c1	/	127	9	/	/	103	/	/	/
Cc1ccc(S(=O)(=O)NCCCNC(=O)N2CCOCC2)cc1	8	84	-8	-1	2	83	/	/	/
CCOC(=O)c1ccc(N2NC(=O)/C(=C/c3ccc(OC(=O)c4ccco4)c(OC)c3)C2=O)cc1	16	88	-2	-2	-20	100	/	/	/
CC1Sc2ccc(S(=O)(=O)CCC(=O)N3CCN(c4cccc(Cl)c4)CC3)cc2NC1=O (stereo not drawn)	/	94	-1	/	/	99	/	/	/
COc1ccccc1N(C(=O)c1csnn1)C(C(=O)NC1CCCC1)c1ccccc1 (stereo not drawn)	/	105	4	/	/	102	/	/	/
CCOCCCN(C)C1CCN(C(=O)c2oc3ccccc3c2NC(=O)c2ccc(F)cc2)CC1	/	107	9	/	/	102	/	/	/
COc1ccc(C(CCNCc2ccc(N(C)C)cc2)c2ccccc2OC)cc1 (stereo not drawn)	/	148*	22	/	/	108	142	18	105
COc1cc(/C=C(/C#N)c2nc3ccccc3c(=O)[nH]2)ccc1O	-4	104	1	0	-1	140*	99	-4	101
COCCNC(=S)N1CCCN(c2nc3cc(C)ccc3cc2C#N)CC1	/	103	13	/	/	104	/	/	/
COc1cc(/C=c2\sc3nc(=O)c(-c4ccccc4)nn3c2=O)ccc1OCCC(C)C	13	97	-1	-1	-5	140*	99	1	103
O=C(O)C1CC=CCC1C(=O)Nc1ccc(Oc2ccc(Cl)cc2)cc1 (stereo not drawn)	-7	91	-4	0	-2	93	/	/	/
CCOC(=O)c1c(NC(=O)C[n+]2ccc(Cc3ccccc3)cc2)sc(C)c1C	12	138*	11	-2	-5	94	191	53	111
CN(C)S(=O)(=O)c1cccc(NC(=O)c2cc(-c3cccs3)nn2-c2ccccc2)c1	7	108	0	0	8	142*	98	-1	106
Cc1ccc2nc(NC(=O)CN3CCN(c4ccccn4)CC3)sc2c1	/	105	6	/	/	103	/	/	/
COc1ccc(Cl)cc1C(=O)CSc1nnnn1C1CCCC1	5	99	-3	-2	2	95	/	/	/
CCOC(=O)Cn1nc(C)cc1NC(=O)c1cccnc1	-2	100	-4	0	0	102	/	/	/
COc1ccc(CCNC(=O)CN(Cc2ccc(Cl)cc2)S(C)(=O)=O)cc1	/	102	1	/	/	100	/	/	/
CC(C)NC(=O)c1ccc(COc2cc(Cl)ccc2Cl)o1	/	99	7	/	/	101	/	/	/
CCCOc1ccc(C2C(C(=O)c3ccc(C)o3)=C(O)C(=O)N2CCN2CCOCC2)cc1OC (stereo not drawn)	0	0.0*[inhibitor]	-16	0	2	0.0*[inhibitor]	100	-3	103
CCNc1ccc(Br)cc(C(=O)/C=C/c2c(Cl)cccc2Cl)c1=O	11	47*[inhibitor]	2	0	-1	82	80	-11	95
COc1cccc(NC(=O)c2ccc(NCCCN3CC(C)CC(C)C3)c([N+](=O)[O-])c2)c1 (stereo not drawn)	30	139*	19	1	11	111	147	16	109
CCc1ccc2nc(N(CCCN(C)C)C(=O)c3ccc(S(=O)(=O)N4CCCc5ccccc54)cc3)sc2c1	/	188*	32*	/	/	97	203	52	107
SMILES	WT yeast gro inh	MEKK2 WT-MEK5	MEKK2 mut-MEK5	ABCB1 block	ABCG2 inh	MEKK3 PB1 HTS	MEKK2wt confirm	MEKK2mut confirm	MEKK3-MEK5 inh
FC(F)(F)c1nnc2ccc(Sc3ccccn3)nn12	-2	/	-28	1	0	1.0*[inhibitor]	95	-8	95
CS(=O)(=O)N(CC(=O)NCc1ccco1)c1ccc(OCc2ccccc2)cc1	-10	82	-7	0	0	76	/	/	/
COc1ccc2c(CSc3nc4nc(C)cc(C)n4n3)cc(=O)oc2c1	11	123	6	0	1	122*	97	-3	100
Cc1cc(Br)ccc1-n1[nH]c(C)c(C=Nc2cccc3nsnc23)c1=O	-9	41*[inhibitor]	-17	0	-1	86	88	-11	99
COCCNC(=O)c1cn(C)c2ccccc2c1=O	-3	74	-14	0	6	70*[inhibitor]	98	-8	96
COc1cc(CNCc2c[nH]c3ccccc23)cc(OC)c1	-1	114	6	1	3	104	/	/	/
C#CCOCCOCCOCCNc1nc(N2CCN(C(=O)[C@H]([C@@H](C)CC)n3cc([C@@H](N)CO)nn3)CC2)nc(N2CCN(C(=O)[C@H]([C@@H](C)CC)n3cc([C@@H](N)CO)nn3)CC2)n1	/	75	1	/	/	85	/	/	/
COc1ccc(CNC(=O)CNC(C)c2ccc(F)cc2)cc1 (stereo not drawn)	/	107	3	/	/	103	/	/	/
CN(C)CCCN(C(=O)c1ccc(S(=O)(=O)N2CCCCCC2)cc1)c1nc2c(F)cccc2s1	/	134*	14	/	/	105	127	10	101
COc1ccc(CNC(=O)CN2CCN(c3ccccc3O)CC2)cc1OC	/	102	3	/	/	98	/	/	/
Cc1cccc(C(=O)OCc2cnc(Cl)s2)c1	-4	25*[inhibitor]	-17	0	2	15*[inhibitor]	104	4	101
COc1cccc(CN(C)C(=O)/C=C/c2ccc(S(=O)(=O)N3CCCCCC3)cc2)c1	/	103	4	/	/	98	/	/	/
O=[N+]([O-])c1ccc(-c2ccc(/C=N/Nc3nc(N4CCCCC4)nc(N4CCCCC4)n3)o2)cc1	8	101	99*	11	31	98	99	-4	103
COc1ccc(NC(=O)NCCCN2CCC(Cc3ccccc3)CC2)cc1	/	96	-6	/	/	90	/	/	/
Cc1cnc(C(=O)Nc2nnc(C)s2)cn1	-11	107	3	0	4	105	/	/	/

Screening results deposited in PubChem BioAssay by several laboratories.
